OX1R antag-1 – antagonists of human orexin 1 receptor (OX1R); inhibition, % at 6.6 µM; actives 1.8% (n = 330,000); Orexin/Hypocretin receptor type 1 (Homo sapiens), O43613; OX1R-expressing cells, FRET antagonist read-out; AID 485270, 2010; in the data active means inhibition mostly above about 38%, no sharp cut-off; inactive means mostly below about 40%;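 further: 0% = agonist challenge alone and 100% = reference antagonist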
Target sequence (O43613 whole entry, looked up): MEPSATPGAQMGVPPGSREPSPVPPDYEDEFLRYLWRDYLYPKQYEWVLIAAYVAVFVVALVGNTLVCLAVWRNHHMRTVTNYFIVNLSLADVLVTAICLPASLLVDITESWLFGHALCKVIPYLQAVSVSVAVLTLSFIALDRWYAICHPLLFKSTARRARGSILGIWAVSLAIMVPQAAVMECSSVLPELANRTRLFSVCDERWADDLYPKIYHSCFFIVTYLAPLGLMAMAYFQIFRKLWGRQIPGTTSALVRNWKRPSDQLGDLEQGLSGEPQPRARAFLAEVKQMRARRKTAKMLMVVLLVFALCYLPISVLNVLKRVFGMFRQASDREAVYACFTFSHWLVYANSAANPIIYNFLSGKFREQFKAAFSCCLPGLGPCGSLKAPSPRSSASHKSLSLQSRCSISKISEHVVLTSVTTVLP
TAAR1 antagonist – human TAAR1 antagonists, primary screen, Fluo-8 calcium fluorescence, CHO RD-HGA16 cells. Trace amine-associated receptor 1 (Homo sapiens), Q96RJ0. actives 1.5% (n = 360,000). inhibition, % at 3 µM. antagonist. AID 624466, 2012;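 active means inhibition above a per-plate cutoff, the mean inhibition of test compounds on that plate plus 3 SD, cut at about 49% in these data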;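 further: 0% = DMSO plus EC80 beta-PEA response and 100% = DMSO alone without agonist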
Target sequence (Q96RJ0 whole entry, looked up): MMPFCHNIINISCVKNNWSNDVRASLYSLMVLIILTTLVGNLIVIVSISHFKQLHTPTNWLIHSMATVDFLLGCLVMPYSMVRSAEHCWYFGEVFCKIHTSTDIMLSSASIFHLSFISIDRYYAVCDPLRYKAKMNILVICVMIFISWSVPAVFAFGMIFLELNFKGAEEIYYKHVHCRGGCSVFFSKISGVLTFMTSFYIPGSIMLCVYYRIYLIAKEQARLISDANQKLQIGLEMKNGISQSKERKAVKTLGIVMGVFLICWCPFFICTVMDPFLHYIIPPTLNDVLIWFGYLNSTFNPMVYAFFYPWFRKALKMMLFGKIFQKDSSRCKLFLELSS
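Test system: RD-HGA16 CHO cells with stable hTAAR1 and Gα16 / Probe or stimulus: EC80 β-phenethylamine stimulus / Times: seeding 17-24 h prior, 75-min 37 °C, 30-min RT dye loading / Detection: Fluo-8 calcium-sensitive fluorescence / Read-out basis: % inhibition scaled between DMSO and EC80 PEA controls / Repeats: singlicate, one well per test compound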
GPR7 antag – GPR7 receptor antagonists, primary screen, cell-based, fluorescence, single concentration | inhibition, % at 4.4 µM | AID 1861, 2009 | actives 1.1% (n = 290,000) | Neuropeptides B/W receptor type 1 (Homo sapiens), P48145 | GPR7-expressing cells, fluorescence antagonist assay; in the data active means inhibition above about 16%, passing the limit was not always enough;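 further: cells stimulated with the agonist NPW; 0% = agonist with vehicle and 100% = vehicle without agonist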
TAAR1 ag – human TAAR1 agonists, primary screen, Fluo-8 calcium fluorescence, CHO RD-HGA16 cells. Trace amine-associated receptor 1 (Homo sapiens), Q96RJ0. vehicle wells 0%, saturating PEA agonist 100%. activation, % at 3 µM. actives 0.99% (n = 360,000);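 active means activation above the mean activation of all test compounds in the run plus 3 SD, cut at about 38% in these data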
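Benchmarks: low control DMSO, high control PEA (EC100); System: CHO RD-HGA16 cells carrying human TAAR1 plus Gα16; Detection: Fluo-8 fluorescence, 5 s baseline then 140 s kinetic read; Schedule: 17-24 h plating, Fluo-8 75 min 37 °C, 30 min RT; Read-out basis: % activation from peak over basal fluorescence ratio, DMSO-to-PEA scaled.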
OX1R antag-2 – OX1R (HCRTR1) antagonists, primary screen, fluorescence, CHO/OX1R cells, Fluo-8 calcium, orexin A. actives 0.43% (n = 330,000). inhibition, % at 5 µM. Fluo-8 calcium fluorescence. Orexin/Hypocretin receptor type 1 (Homo sapiens), O43613. AID 434989, 2010;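 active means inhibition above its plate's threshold, mean inhibition of all tested compounds on the plate plus 3 SD, cut at about 37% in these data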;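 further: 0% = orexin A challenge wells and 100% = SB-334867-A antagonist wells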
CHO parental Ca – ATP-evoked calcium signal inhibitors, parental CHO, primary screen, counter-screen for OX1R antagonist project, cell-based, fluorescence, Fluo-8 calcium dye; parental CHO-K1, ATP-induced calcium, Fluo-8 fluorescence; inhibition, % at 5.6 µM; actives 0.63% (n = 330,000);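 active means inhibition above that plate's mean sample inhibition plus 3 SD, cut at about 26% in these data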;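 further: 0% = ATP-challenged DMSO wells and 100% = DMSO wells without ATP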
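Assay system: untransfected parental CHO cell line. Also added: ATP agonist challenge. Dosing: one dose, 5.6 µM nominal. Measured by: Fluo-8 fluorescence. Read-out: % inhibition. Benchmarks: ATP wells versus no-ATP DMSO wells. Repeats: no replicates.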
Numbers without * were called inactive; · = no result given. An excerpt weighted towards active compounds, which were near 4.5% of everything screened.

SMILES | OX1R antag-1 | TAAR1 antagonist | GPR7 antag | TAAR1 ag | OX1R antag-2 | CHO parental Ca
COc1ccccc1N1CCN(C(=O)c2cccc(S(=O)(=O)Nc3ccccc3F)c2)CC1 | 1.3 | 54.3* | · | 17.5 | 6.8 | -13.0
O=C(c1ccc(Cl)c([N+](=O)[O-])c1)N1CCN(c2ccccn2)CC1 | 38.8 | 5.8 | -8.8 | 0.6 | -25.4 | -21.6
CCC(OCC(O)CN1CCN(CCN2C(=O)c3cccc4cccc(c34)C2=O)CC1)c1ccccc1 (configuration not stated) | 23.8 | 2.2 | -4.6 | 8.0 | -35.6 | -31.3
CCNC(=O)COC(=O)CNC(=O)c1cc(Cl)cc([N+](=O)[O-])c1 | 41.1* | -25.1 | -0.9 | 5.8 | -12.2 | -6.7
CC(SCc1ccccc1)C(=O)N/N=C/c1ccc(OCC(=O)NCc2ccco2)cc1 (configuration not stated) | 55.8* | 12.3 | -4.0 | 5.6 | 24.1 | -2.1
Cc1ccc(-c2c(C(=O)N/N=C/c3c[nH]c4ccccc34)nnn2-c2nonc2N)cc1 | 38.8 | 47.9 | 10.0 | 10.4 | -0.7 | 8.5
O=C(O)c1ccc2c(c1)SC1=NS(=O)(=O)CCN12 | 6.8 | -11.8 | 3.9 | 1.0 | 10.2 | 10.2
COc1ccc(S(=O)(=O)N2CCC(C(=O)NC(c3nc4ccccc4[nH]3)C(C)C)CC2)cc1 (configuration not stated) | -3.9 | -49.8 | · | 3.8 | -13.6 | -17.0
Cc1cc(C(F)(F)F)c(C#N)c(SCC(=O)Nc2nc3ccccc3s2)n1 | 73.5* | -1.7 | -4.1 | 10.6 | 21.9 | -10.8
O=C(NN1c2ccccc2CCc2ccccc21)c1ccccc1Br | 66.3* | -4.4 | 2.9 | -1.7 | 13.3 | 4.0
Cc1cc(/C=C2/SC(=S)N(c3ccc([N+](=O)[O-])cc3)C2=O)c(C)n1-c1cccnc1 | 18.4 | -8.1 | -12.4 | 7.2 | -2.8 | 8.0
CCOC(=O)C1=C(COC(=O)Cc2ccccc2)NC(=O)NC1C (configuration not stated) | 1.1 | 5.3 | -7.0 | 4.8 | -18.4 | -15.4
O=C(N/N=C/c1sc(N2CCOCC2)nc1-c1ccccc1)c1cccc(S(=O)(=O)N2CCCC2)c1 | 18.4 | 52.1* | -17.2 | 13.7 | -4.6 | -10.4
O=S(=O)(NCCc1ccccc1)c1cccc2nsnc12 | 23.6 | -10.2 | -8.5 | -3.2 | -5.3 | -12.8
CCN(CC)C(=O)c1ccc(S(=O)(=O)N2CCC(c3nc4ccccc4s3)CC2)cc1 | 37.4* | 23.8 | -11.0 | 10.0 | 35.0 | 13.6
Cc1cc(-n2c(C)cc(C(=O)CSc3ncnc4ccccc34)c2C)no1 | 46.8* | 45.5 | -5.4 | 15.3 | 70.1* | 66.3*
CCC(C)(C)NC(=O)CN(C(=O)C(=O)Nc1ccc2c(c1)OCCO2)C1CC1 | 21.0 | 7.4 | -15.0 | -3.5 | -13.6 | -14.9
N#Cc1cccnc1N1CCN(C(=O)c2cccc3c2C(=O)c2ccc(Cl)cc2S3(=O)=O)CC1 | 33.6* | 19.0 | · | 19.9 | -18.8 | -24.3
Cc1sc2ncnc(N3CCC(C(=O)Nc4ccccc4C(C)(C)C)CC3)c2c1C | 27.1 | 25.9 | · | 8.6 | -30.9 | 1.7
CN(C)S(=O)(=O)N1CCC(n2nccc2NC(=O)CCCc2ccccc2)CC1 | 14.4 | -7.6 | -7.0 | 1.8 | -13.9 | -6.9
Cc1ccccc1OCC(O)Cn1c(=N)n(Cc2ccccc2)c2ccccc21 (configuration not stated) | -5.7 | 1.6 | 34.5* | 33.4 | 29.1 | 38.6*
Cc1c(C(=O)NCCc2ccc3c(c2)OCCO3)oc2ccccc12 | 37.6* | 29.5 | 0.6 | 9.9 | 5.5 | -8.3
NC(=O)[C@@H]1CCCNc2c(F)cc([N+](=O)[O-])cc2C(=O)N[C@@H](CCC(=O)O)C(=O)N[C@@H](CO)C(=O)N1 | 60.1* | -7.9 | -11.1 | 7.6 | 5.7 | -2.2
OC[C@@H]1CN(Cc2cccnc2)C[C@H](n2cnc3c(N4CCN(c5ccccc5)CC4)ncnc32)O1 | · | -22.0 | · | 6.4 | · | ·
CC(Oc1cccc(Cl)c1)C(=O)Nc1ccc(S(=O)(=O)NC2=NCCCCC2)cc1 (configuration not stated) | 4.9 | 12.5 | · | 40.4* | 6.7 | 11.4
SMILES | OX1R antag-1 | TAAR1 antagonist | GPR7 antag | TAAR1 ag | OX1R antag-2 | CHO parental Ca
Cc1ccccc1NC(=S)NCCc1ccccn1 | 3.5 | -1.9 | -3.2 | 60.2* | -16.4 | -1.6
CSc1nccc(NC(=O)c2cccc(Br)c2)n1 | 20.9 | 7.8 | 22.7 | 47.5* | -29.4 | -21.4
Cn1ncc2c(N3CCC(Cc4ccccc4)CC3)ncnc21 | 57.6* | 17.8 | -11.5 | 2.7 | -5.6 | 14.9
CC(=O)c1c(C)oc2ccc(N(C(C)=O)S(=O)(=O)c3cccc4cccnc34)cc12 | 15.5 | 59.0* | -5.1 | 15.4 | -9.0 | -17.6
O=C(OC1Cn2c(=O)ccc(=O)n2C1)c1ccc([N+](=O)[O-])cc1 | 45.4* | 5.8 | 5.6 | 2.2 | -10.2 | -5.0
COc1ccc(-c2noc(CCC(=O)N3CCN(c4ccccc4OC)CC3)n2)cc1 | 1.9 | 26.5 | · | 5.9 | -10.8 | -19.0
CC(C)Oc1ccc(F)cc1-c1cc(C(=O)NCc2ccc(C(F)(F)F)cc2)[nH]n1 | · | 54.0* | · | 2.4 | · | ·
O=C(NCC1CCCO1)C(c1cccs1)N(Cc1cccs1)C(=O)Cn1nnc(-c2cccs2)n1 (configuration not stated) | 50.7 | 48.7* | -9.2 | 13.6 | -7.8 | -24.8
Cc1c(=O)n(OCc2ccccn2)c2ccccc2[n+]1[O-] | 67.8 | -5.9 | -14.3 | 12.5 | -15.8 | -3.4
CC(=O)Cc1nsc(NC(=O)c2ccc(-c3ccc(F)cc3)o2)n1 | 60.8* | -23.9 | 7.7 | 2.6 | 8.5 | -19.3
CSc1ccccc1NC(=O)CO/N=C(\C)c1cc2ccccc2o1 | 23.2 | 29.9 | -2.0 | 11.3 | -38.3 | -21.9
COc1cc(NC(=O)Cc2ccccc2)cc(OC)c1 | 32.3 | 9.4 | 0.4 | 0.4 | -10.0 | -3.4
O=C(CSc1ccc(F)cc1)N1CCC(c2nc3ccccc3s2)CC1 | 15.2 | 51.5* | 4.7 | 14.0 | 18.4 | 2.1
C[C@H]1CN([C@@H](C)CO)C(=O)CCCn2cc(nn2)CO[C@@H]1CN(C)C(=O)c1ccc2ccn(C)c2c1 | · | 10.8 | · | -0.1 | · | ·
CCOC(=O)C(C(=O)OCC)C(=O)c1cccc2ccc3ccccc3c12 | · | -14.7 | · | 1.1 | · | ·
Cc1ccccc1OCC(=O)Nc1ccc(C)c(S(=O)(=O)N2CCCCCC2)c1 | 37.2 | 49.0* | · | 0.0 | -19.3 | 7.6
c1ccc(-c2nnc(-c3ccccc3)nn2)cc1 | 1.5 | -7.4 | -19.9 | -0.4 | -2.1 | -2.7
